Measurements as given in publication PMC9302689 (British Journal of Clinical Pharmacology, 2022).

System: healthy male subjects
Assay: Pharmaco-EEG
Type: in vivo, human
Details: 12-hour post-dose period
Method in brief: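 Continuous EEG was recorded from 21 electrodes placed by the 10–20 system, with mastoid electrodes replacing the earlobe ones. Recordings followed IPEG guidelines, twice pre-dose and at 0.5–10 h post-dose. Power spectra for Fz-Cz and Pz-O derivations were split into bands to give total band power (μV). Values were ln-transformed, analysed by MMRM over 12 h against pooled placebo, and back-transformed.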

SMILES: CN1CCC23CCCCC2C1Cc1ccc(C(N)=O)cc13 (stereo not drawn) [ALKS 7119, (9α, 13α)‐17‐methylmorphinan‐3‐carboxamide]
- Alpha-power Fz-Cz, LSM CFB (3 mg single oral dose): 0.01 Hz
- Alpha-power Fz-Cz, estimate of difference compared to placebo (3 mg single oral dose): 0 [−0.97, 0.97] P = 1.00 Hz
- Alpha-power Pz-Oz, LSM CFB (3 mg single oral dose): −0.06 Hz
- Alpha-power Pz-Oz, estimate of difference compared to placebo (3 mg single oral dose): −0.16 [−0.41, 0.10] P = .23 Hz
- Beta-power Fz-Cz, LSM CFB (3 mg single oral dose): 0.03 Hz
- Beta-power Fz-Cz, estimate of difference compared to placebo (3 mg single oral dose): −0.09 [−0.31, 0.14] P = .45 Hz
- Beta-power Pz-Oz, LSM CFB (3 mg single oral dose): −0.03 Hz
- Beta-power Pz-Oz, estimate of difference compared to placebo (3 mg single oral dose): −0.16 [−0.36, 0.04] P = .11 Hz
- Delta-power Fz-Cz, LSM CFB (3 mg single oral dose): 0 Hz
- Delta-power Fz-Cz, estimate of difference compared to placebo (3 mg single oral dose): −0.11 [−0.32, 0.10] P = .32 Hz
- Delta-power Pz-Oz, LSM CFB (3 mg single oral dose): −0.12 Hz
- Delta-power Pz-Oz, estimate of difference compared to placebo (3 mg single oral dose): −0.18 [−0.41, 0.05] P = .12 Hz
- Gamma-power Fz-Cz, LSM CFB (3 mg single oral dose): 0.05 Hz
- Gamma-power Fz-Cz, estimate of difference compared to placebo (3 mg single oral dose): −0.04 [−0.25, 0.16] P = .66 Hz
- Gamma-power Pz-Oz, LSM CFB (3 mg single oral dose): 0.09 Hz
- Gamma-power Pz-Oz, estimate of difference compared to placebo (3 mg single oral dose): −0.12 [−0.37, 0.13] P = .35 Hz
- Theta-power Fz-Cz, LSM CFB (3 mg single oral dose): −0.06 Hz
- Theta-power Fz-Cz, estimate of difference compared to placebo (3 mg single oral dose): −0.14 [−0.36, 0.09] P = .23 Hz
- Theta-power Pz-Oz, LSM CFB (3 mg single oral dose): −0.1 Hz
- Theta-power Pz-Oz, estimate of difference compared to placebo (3 mg single oral dose): −0.17 [−0.40, 0.06] P = .15 Hz
- Alpha-power Fz-Cz, LSM CFB (10 mg single oral dose): 0.09 Hz
- Alpha-power Fz-Cz, estimate of difference compared to placebo (10 mg single oral dose): 0.15 [−0.94, 1.24] P = .79 Hz
- Alpha-power Pz-Oz, LSM CFB (10 mg single oral dose): 0.11 Hz
- Alpha-power Pz-Oz, estimate of difference compared to placebo (10 mg single oral dose): 0.01 [−0.25, 0.27] P = .94 Hz
- Beta-power Fz-Cz, LSM CFB (10 mg single oral dose): 0.08 Hz
- Beta-power Fz-Cz, estimate of difference compared to placebo (10 mg single oral dose): −0.03 [−0.26, 0.19] P = .78 Hz
- Beta-power Pz-Oz, LSM CFB (10 mg single oral dose): 0.14 Hz
- Beta-power Pz-Oz, estimate of difference compared to placebo (10 mg single oral dose): 0.01 [−0.19, 0.21] P = .91 Hz
- Delta-power Fz-Cz, LSM CFB (10 mg single oral dose): 0.05 Hz
- Delta-power Fz-Cz, estimate of difference compared to placebo (10 mg single oral dose): −0.05 [−0.26, 0.16] P = .65 Hz
- Delta-power Pz-Oz, LSM CFB (10 mg single oral dose): 0.07 Hz
- Delta-power Pz-Oz, estimate of difference compared to placebo (10 mg single oral dose): 0.01 [−0.23, 0.24] P = .96 Hz
- Gamma-power Fz-Cz, LSM CFB (10 mg single oral dose): 0.09 Hz
- Gamma-power Fz-Cz, estimate of difference compared to placebo (10 mg single oral dose): −0.01 [−0.21, 0.21] P = .95 Hz
- Gamma-power Pz-Oz, LSM CFB (10 mg single oral dose): 0.13 Hz
- Gamma-power Pz-Oz, estimate of difference compared to placebo (10 mg single oral dose): −0.08 [−0.33, 0.17] P = .54 Hz
- Theta-power Fz-Cz, LSM CFB (10 mg single oral dose): 0.02 Hz
- Theta-power Fz-Cz, estimate of difference compared to placebo (10 mg single oral dose): −0.05 [−0.28, 0.18] P = .65 Hz
- Theta-power Pz-Oz, LSM CFB (10 mg single oral dose): 0.04 Hz
- Theta-power Pz-Oz, estimate of difference compared to placebo (10 mg single oral dose): −0.03 [−0.26, 0.20] P = .79 Hz
- Alpha-power Fz-Cz, LSM CFB (25 mg single oral dose): −0.01 Hz
- Alpha-power Pz-Oz, LSM CFB (25 mg single oral dose): −0.01 Hz
- Alpha-power Pz-Oz, estimate of difference compared to placebo (25 mg single oral dose): −0.11 [−0.36, 0.15] P = .41 Hz
- Beta-power Fz-Cz, LSM CFB (25 mg single oral dose): 0.05 Hz
- Beta-power Fz-Cz, estimate of difference compared to placebo (25 mg single oral dose): −0.06 [−0.28, 0.16] P = .58 Hz
- Beta-power Pz-Oz, LSM CFB (25 mg single oral dose): 0.08 Hz
- Beta-power Pz-Oz, estimate of difference compared to placebo (25 mg single oral dose): −0.04 [−0.24, 0.15] P = .66 Hz
- Delta-power Fz-Cz, LSM CFB (25 mg single oral dose): −0.04 Hz
- Delta-power Fz-Cz, estimate of difference compared to placebo (25 mg single oral dose): −0.14 [−0.35, 0.07] P = .19 Hz
- Delta-power Pz-Oz, LSM CFB (25 mg single oral dose): 0 Hz
- Delta-power Pz-Oz, estimate of difference compared to placebo (25 mg single oral dose): −0.06 [−0.31, 0.17] P = .61 Hz
- Gamma-power Fz-Cz, LSM CFB (25 mg single oral dose): 0.06 Hz
- Gamma-power Fz-Cz, estimate of difference compared to placebo (25 mg single oral dose): −0.04 [−0.04, 0.16] P = .69 Hz
- Gamma-power Pz-Oz, LSM CFB (25 mg single oral dose): 0.16 Hz
- Gamma-power Pz-Oz, estimate of difference compared to placebo (25 mg single oral dose): −0.05 [−0.30, 0.20] P = .70 Hz
- Theta-power Fz-Cz, LSM CFB (25 mg single oral dose): −0.06 Hz
- Theta-power Fz-Cz, estimate of difference compared to placebo (25 mg single oral dose): −0.13 [−0.36, 0.09] P = .24 Hz
- Theta-power Pz-Oz, LSM CFB (25 mg single oral dose): −0.04 Hz
- Theta-power Pz-Oz, estimate of difference compared to placebo (25 mg single oral dose): −0.11 [−0.35, 0.12] P = .33 Hz
- Alpha-power Fz-Cz, LSM CFB (50 mg single oral dose): 0.08 Hz
- Alpha-power Fz-Cz, estimate of difference compared to placebo (50 mg single oral dose): 0.13 [−0.81, 1.07] P = .79 Hz
- Alpha-power Pz-Oz, LSM CFB (50 mg single oral dose): 0.03 Hz
- Alpha-power Pz-Oz, estimate of difference compared to placebo (50 mg single oral dose): −0.06 [−0.32, 0.19] P = .62 Hz
- Beta-power Fz-Cz, LSM CFB (50 mg single oral dose): 0.04 Hz
- Beta-power Fz-Cz, estimate of difference compared to placebo (50 mg single oral dose): −0.07 [−0.31, 0.15] P = .51 Hz
- Beta-power Pz-Oz, LSM CFB (50 mg single oral dose): 0.13 Hz
- Beta-power Pz-Oz, estimate of difference compared to placebo (50 mg single oral dose): 0 [−0.20, 0,20] P = 1.00 Hz
- Delta-power Fz-Cz, LSM CFB (50 mg single oral dose): 0 Hz
- Delta-power Fz-Cz, estimate of difference compared to placebo (50 mg single oral dose): −0.10 [−0.31, 0.11] P = .34 Hz
- Delta-power Pz-Oz, LSM CFB (50 mg single oral dose): 0.08 Hz
- Delta-power Pz-Oz, estimate of difference compared to placebo (50 mg single oral dose): 0.02 [−0.21, 0.25] P = .87 Hz
- Gamma-power Fz-Cz, LSM CFB (50 mg single oral dose): 0.01 Hz
- Gamma-power Fz-Cz, estimate of difference compared to placebo (50 mg single oral dose): −0.09 [−0.31, 0.11] P = .39 Hz
- Gamma-power Pz-Oz, LSM CFB (50 mg single oral dose): 0.08 Hz
- Gamma-power Pz-Oz, estimate of difference compared to placebo (50 mg single oral dose): −0.12 [−0.38, 0.13] P = .33 Hz
- Theta-power Fz-Cz, LSM CFB (50 mg single oral dose): 0.02 Hz
- Theta-power Fz-Cz, estimate of difference compared to placebo (50 mg single oral dose): −0.05 [−0.28, 0.17] P = .64 Hz
- Theta-power Pz-Oz, LSM CFB (50 mg single oral dose): 0.08 Hz
- Theta-power Pz-Oz, estimate of difference compared to placebo (50 mg single oral dose): 0.01 [−0.23, 0.24] P = .95 Hz
- Alpha-power Fz-Cz, LSM CFB (75 mg single oral dose): 0.16 Hz
- Alpha-power Fz-Cz, estimate of difference compared to placebo (75 mg single oral dose): 0.32 [−0.64, 1.29] P = .51 Hz
- Alpha-power Pz-Oz, LSM CFB (75 mg single oral dose): 0.14 Hz
- Alpha-power Pz-Oz, estimate of difference compared to placebo (75 mg single oral dose): 0.04 [−0.22, 0.30] P = .75 Hz
- Beta-power Fz-Cz, LSM CFB (75 mg single oral dose): 0.21 Hz
- Beta-power Fz-Cz, estimate of difference compared to placebo (75 mg single oral dose): 0.09 [−0.13, 0.32] P = .40 Hz
- Beta-power Pz-Oz, LSM CFB (75 mg single oral dose): 0.17 Hz
- Beta-power Pz-Oz, estimate of difference compared to placebo (75 mg single oral dose): 0.04 [−0.16, 0.24] P = .69 Hz
- Delta-power Fz-Cz, LSM CFB (75 mg single oral dose): 0.17 Hz
- Delta-power Fz-Cz, estimate of difference compared to placebo (75 mg single oral dose): 0.06 [−0.15, 0.27] P = .55 Hz
- Delta-power Pz-Oz, LSM CFB (75 mg single oral dose): 0.1 Hz
- Delta-power Pz-Oz, estimate of difference compared to placebo (75 mg single oral dose): 0.04 [−0.21, 0.27] P = .76 Hz
- Gamma-power Fz-Cz, LSM CFB (75 mg single oral dose): 0.27 Hz
- Gamma-power Fz-Cz, estimate of difference compared to placebo (75 mg single oral dose): 0.17 [−0.03, 0.37] P = .10 Hz
- Gamma-power Pz-Oz, LSM CFB (75 mg single oral dose): 0.27 Hz
- Gamma-power Pz-Oz, estimate of difference compared to placebo (75 mg single oral dose): 0.06 [−0.19, 0.32] P = .64 Hz
- Theta-power Fz-Cz, LSM CFB (75 mg single oral dose): 0.18 Hz
- Theta-power Fz-Cz, estimate of difference compared to placebo (75 mg single oral dose): 0.11 [−0.12, 0.33] P = .34 Hz
